Experimental data reported in ChEMBL document CHEMBL3745678, “Novel β-Carboline/Hydroxamic Acid Hybrids Targeting Both Histone Deacetylase and DNA Display High Anticancer Activity via Regulation of the p53 Signaling Pathway” (J Med Chem, 2015).
Activity calls are given as the source filed them. The calls are words filed in the database; no cut-off is given here.

Tests used:
[1] = molecular target: Cellular tumor antigen p53 (Homo sapiens) (UniProt P04637); assay: Activation of p53 in human HCT116 cell at 0.1 to 5 uM after 12 hrs by western blot analysis; assay type: cell-based; details: HCT-116
Sequence of Cellular tumor antigen p53 (Homo sapiens) (P04637 whole entry, looked up): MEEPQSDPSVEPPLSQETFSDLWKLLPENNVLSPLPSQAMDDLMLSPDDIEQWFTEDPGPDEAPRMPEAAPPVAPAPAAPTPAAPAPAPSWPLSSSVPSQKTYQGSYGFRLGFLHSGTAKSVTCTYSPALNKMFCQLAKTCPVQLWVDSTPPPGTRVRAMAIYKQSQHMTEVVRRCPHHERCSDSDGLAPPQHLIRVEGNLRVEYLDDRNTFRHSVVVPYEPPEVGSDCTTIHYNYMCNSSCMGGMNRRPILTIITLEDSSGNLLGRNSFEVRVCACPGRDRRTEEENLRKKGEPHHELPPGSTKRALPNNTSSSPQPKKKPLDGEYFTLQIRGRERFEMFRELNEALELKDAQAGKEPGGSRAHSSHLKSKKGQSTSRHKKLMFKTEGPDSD
Outline: (§1)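 HCT116 cells exposed 12 h to compound or vehicle, then lysed on ice in PBS with 1% NP-40, 0.5% deoxycholate, 0.1% SDS and protease inhibitors. Up to 50 µg protein run on SDS-PAGE and immunoblotted for phospho-p53 (Ser15), p53 and p21. Bands quantified by densitometry against β-actin; mean ± SD of three experiments.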

[2] = Acute toxicity in ICR mouse assessed as survival rate at 585.9 mg/kg, ip measured on day 14; assay type: organism-based; details: in vivo
Outline: (§2)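 Female ICR mice, single intraperitoneal injection at 585.9, 468.8, […], 300 or 240 mg/kg, or vehicle control, n = 10 per group. Deaths counted at 1 h, 4 h, daily on days 1-4 and over days 5-14. Eating, drinking, body weight and activity observed for 14 days, with survival (%) taken on day 14. LD50 calculated from mortality.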

[3] = Cytotoxicity against rat IEC-18 cells assessed as survival after 48 hrs by MTT assay; assay type: cell-based
Outline: (§3)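 HCT116 and rat IEC-18 cells incubated 48 h over a 0–5 µM range. Viability measured by MTT and expressed as % of control. GI50 taken from the inhibition curves; three independent experiments.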

[4] = Acute toxicity in ICR mouse assessed as survival rate at 240 mg/kg, ip measured on day 14; assay type: organism-based; details: in vivo; outline: as §2
[5] = Antiproliferative activity against human HCT116 cells assessed as cell viability after 48 hrs by MTT assay; assay type: functional, cell-based, HCT-116; details: Homo sapiens, HCT-116, 48 h
Mus musculus [6] = assay: Acute toxicity in ICR mouse assessed as death at 240 to 585.9 mg/kg, ip measured after 4 hrs; assay type: organism-based; details: in vivo; outline: as §2
HCT-116 [7] = assay: Induction of apoptosis in human HCT116 cells at 1 uM after 48 hrs by annexin V-FITC/propidium iodide staining-based flow cytometric analysis; assay type: functional
Outline: (§4)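 HCT116 cells cultured overnight, then exposed in triplicate for 48 h to 0.1, 1.0 or 5.0 µM, SAHA 5.0 µM or vehicle. Stained with FITC-Annexin V/PI for 15 min at room temperature.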

[8] = Downregulation of Bcl2 expression in human HCT116 cells after 48 hrs by western blot analysis; assay type: functional, cell-based; details: HCT-116
Outline: (§5)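 HCT116 cells treated 48 h with or without compound. Western blots probed for Bax, Bcl-2, cleaved caspase-3 and PARP. Band intensities relative to β-actin by densitometry; means ± SD from three separate experiments.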

Mus musculus [9] = assay: Toxicity in BALB/c mouse xenografted with human HCT116 cells assessed as body weight change at 90 mg/kg, po measured twice per week over 22 days; assay type: organism-based, HCT-116; details: in vivo, 528 h
[10] = Acute toxicity in ICR mouse assessed as survival rate at 375 mg/kg, ip measured on day 14; assay type: organism-based; details: in vivo; outline: as §2
Mus musculus [11] = assay: Acute toxicity in ICR mouse assessed as abnormal activity at 240 mg/kg, ip measured for 14 days; assay type: organism-based; details: in vivo, 336 h; outline: as §2
[12] = Acute toxicity in ip dosed ICR mouse measured for 14 days; assay type: organism-based; details: in vivo; outline: as §2
HCT-116 [13] = assay: Induction of apoptosis in human HCT116 cells at 5 uM after 48 hrs by annexin V-FITC/propidium iodide staining-based flow cytometric analysis; assay type: functional; outline: as §4
[14] = molecular target: Histone deacetylase (Homo sapiens) (UniProt Q13547+O15379+Q9UBN7+Q92769+Q9UQL6+Q8WUI4+Q9BY41+Q96DB2+P56524+Q9UKV0+Q969S8); assay: Potency index, ratio of SAHA IC50 to compound IC50 for HDAC in human HeLa cell nuclear extract; assay type: cell-based
Outline: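 HDAC source was HeLa nuclear extract. Incubated with compound dilutions and Boc-Lys(Ac)-AMC substrate for 60 min at 37 °C, then lysine developer added for 30 min. Fluorescence read at ex 355/em 460 nm, activity expressed as % of control and IC50 fitted. Index = SAHA IC50 ÷ compound IC50.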

Mus musculus [15] = assay: Acute toxicity in ICR mouse assessed as death at 240 to 375 mg/kg, ip measured after 2 days; assay type: organism-based; details: in vivo, 48 h; outline: as §2
HDAC6 (Homo sapiens) = assay: Selectivity index, ratio of IC50 for human recombinant HDAC8 to IC50 for human recombinant HDAC6
HCT-116 [16] = assay: Induction of apoptosis in human HCT116 cells after 48 hrs by annexin V-FITC/propidium iodide staining-based flow cytometric analysis; assay type: functional, cell-based; outline: as §4
HCT-116 [17] = assay: Induction of DNA damage in human HCT116 cells assessed as histone H2AX phosphorylation at S139 after 12 hrs by western blot analysis; assay type: functional, cell-based
Outline: (§6)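 DNA-damage marker. HCT116 cells treated 12 h with compound or vehicle. Lysates immunoblotted with anti-H2AX S139ph, and β-actin served as the control. Relative levels were obtained by densitometric scanning; means ± SD of three separate experiments.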

[18] = molecular target: Cellular tumor antigen p53 (Homo sapiens) (UniProt P04637); assay: Activation of p53 in human HCT116 cells assessed as p53 phosphorylation at ser15 residue at 0.1 to 5 uM after 12 hrs by western blot analysis; assay type: cell-based; details: HCT-116; outline: as §1
Mus musculus [19] = assay: Acute toxicity in ICR mouse assessed as death at 240 to 375 mg/kg, ip measured after 4 hrs; assay type: organism-based; details: in vivo; outline: as §2
HCT-116 [20] = assay: Induction of apoptosis in human HCT116 cells at 0.1 uM after 48 hrs by annexin V-FITC/propidium iodide staining-based flow cytometric analysis; assay type: functional; outline: as §4
Histone deacetylase 1 = Histone deacetylase 1 (Homo sapiens, UniProt Q13547); assay: Potency index, ratio of IC50 for SAHA to IC50 for test compound for inhibition of human recombinant HDAC1 using Boc-Lys (Ac)-AMC as substrate after 60 mins by fluorometric analysis
Sequence of Histone deacetylase 1 (Q13547 whole entry): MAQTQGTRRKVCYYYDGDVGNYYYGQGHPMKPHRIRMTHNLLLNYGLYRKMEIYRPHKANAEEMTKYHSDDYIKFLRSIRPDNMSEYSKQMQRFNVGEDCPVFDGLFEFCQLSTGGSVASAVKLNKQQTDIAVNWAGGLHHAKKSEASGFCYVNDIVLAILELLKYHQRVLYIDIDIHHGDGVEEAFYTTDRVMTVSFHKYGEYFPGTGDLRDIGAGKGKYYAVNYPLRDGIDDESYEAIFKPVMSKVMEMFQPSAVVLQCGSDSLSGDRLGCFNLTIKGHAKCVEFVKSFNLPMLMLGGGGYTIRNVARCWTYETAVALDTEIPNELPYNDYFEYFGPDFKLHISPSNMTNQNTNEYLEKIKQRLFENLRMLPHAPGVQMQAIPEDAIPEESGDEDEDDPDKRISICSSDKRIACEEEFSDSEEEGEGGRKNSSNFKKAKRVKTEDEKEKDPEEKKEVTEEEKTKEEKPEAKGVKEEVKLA
Outline: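 Recombinant human HDAC1 and HDAC8 incubated with compound dilutions plus Boc-Lys(Ac)-AMC at 37 °C for 60 min, then developer for 30 min. Fluorescence read at ex 355/em 460 nm; activity as % of control and IC50 calculated. Ratios formed from these IC50s; three independent experiments.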

Mus musculus [21] = assay: Acute toxicity in ICR mouse assessed as death at 240 mg/kg, ip measured after 4 days; assay type: organism-based; details: in vivo, 96 h; outline: as §2
HCT-116 [22] = assay: Induction of DNA damage in human HCT116 cells assessed as histone H2AX phosphorylation at S139 at 1 to 5 uM after 12 hrs by western blot analysis; assay type: functional, cell-based; outline: as §6
[23] = Antitumor activity against human HCT116 cells xenografted in BALB/c mouse assessed as tumor weight at 90 mg/kg, po measured twice per week over 22 days (reference value: 1.38 +/- 0.13 g); assay type: functional, HCT-116
HCT-116 [24] = assay: Antitumor activity against human HCT116 cells xenografted in BALB/c mouse assessed as tumor growth inhibition at 45 and 90 mg/kg, ip measured twice per week over 22 days; assay type: functional, organism-based
[25] = Upregulation of Bax expression in human HCT116 cells after 48 hrs by western blot analysis; assay type: functional, cell-based; details: HCT-116; outline: as §5
HCT-116 [26] = assay: Selectivity index, ratio of GI50 for rat IEC-18 cells to GI50 for human HCT116 cells; assay type: functional; outline: as §3
Mus musculus [27] = assay: Acute toxicity in ICR mouse assessed as body weight change at 240 mg/kg, ip measured for 14 days; assay type: organism-based; details: in vivo, 336 h; outline: as §2

COc1ccc(-c2nc(NC(=O)NCCCC(=O)NO)cc3c2[nH]c2ccccc23)cc1
Activity [1]: Active
survival at 14 day [2]: 30%
GI50 at 48 h [3]: 5460 nM
survival at 14 day [4]: 100%
GI50 [5]: 1170 nM
IC50 [5]: 830 nM
Activity (Mus musculus [6]): Non-toxic
Activity (HCT-116 [7]): 41.3%
Activity [8]: Dose-dependent effect
Activity (Mus musculus [9]): Non-toxic
survival at 14 day [10]: 70%
Activity (Mus musculus [11]): Non-toxic
LD50 at 336 h [12]: 472 mg/kg
Activity (HCT-116 [13]): 73.9%
Ratio IC50 [14]: 2
Activity (Mus musculus [15]): Non-toxic
Ratio IC50 (HDAC6 (Homo sapiens)): 5
Activity (HCT-116 [16]): Dose-dependent effect
Activity (HCT-116 [17]): Dose-dependent effect
Activity [18]: Active
Activity (Mus musculus [19]): Non-toxic
Activity (HCT-116 [20]): 21.6%
Ratio IC50 (Histone deacetylase 1): 7
Activity (Mus musculus [21]): Non-toxic
Activity (HCT-116 [22]): Active
Activity [23]: 0.53 g
TGI (HCT-116 [24]): Active
Activity [25]: Dose-dependent effect
RatioGI50 (HCT-116 [26]): 5
Activity (Mus musculus [27]): Non-toxic
